In brackets after ≈: the same amount, converted by molar mass.
What was measured:
Pseudomonas aeruginosa [1] = assay: Antimicrobial activity against Pseudomonas aeruginosa at 4 ug/ml after 24 hrs by agar diffusion technique; type: functional; conditions: read-out: DIZ
Method in brief: (§1)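 Strains came from a university microbiology department. Inocula were 10⁶ CFU/mL. Mueller-Hinton agar was seeded with culture, poured 3–4 mm thick, and 10 mm cups were bored. Compounds were dissolved in DMF (10 mg/mL stock), diluted, and the solution was placed in the cups. Plates were incubated at 37 °C overnight. Inhibition zone diameter (mm) was read at 24 h.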

Pseudomonas aeruginosa [2] = assay: Antimicrobial activity against Pseudomonas aeruginosa at 16 ug/ml after 24 hrs by agar diffusion technique; type: functional; conditions: read-out: DIZ; method in brief: as §1
Pseudomonas aeruginosa [3] = assay: Antimicrobial activity against Pseudomonas aeruginosa at 64 ug/ml after 24 hrs by agar diffusion technique; type: functional; conditions: read-out: DIZ; method in brief: as §1
Pseudomonas aeruginosa [4] = assay: Antimicrobial activity against Pseudomonas aeruginosa at 128 ug/ml after 24 hrs by agar diffusion technique; type: functional; conditions: read-out: DIZ; method in brief: as §1
Pseudomonas aeruginosa [5] = assay: Antimicrobial activity against Pseudomonas aeruginosa at 512 ug/ml after 24 hrs by agar diffusion technique; type: functional; conditions: read-out: DIZ; method in brief: as §1
Escherichia coli [6] = assay: Antimicrobial activity against Escherichia coli at 4 ug/ml after 24 hrs by agar diffusion technique; type: functional; conditions: read-out: DIZ; method in brief: as §1
Escherichia coli [7] = assay: Antimicrobial activity against Escherichia coli at 16 ug/ml after 24 hrs by agar diffusion technique; type: functional; conditions: read-out: DIZ; method in brief: as §1
Escherichia coli [8] = assay: Antimicrobial activity against Escherichia coli at 64 ug/ml after 24 hrs by agar diffusion technique; type: functional; conditions: read-out: DIZ; method in brief: as §1
Escherichia coli [9] = assay: Antimicrobial activity against Escherichia coli at 128 ug/ml after 24 hrs by agar diffusion technique; type: functional; conditions: read-out: DIZ; method in brief: as §1
Escherichia coli [10] = assay: Antimicrobial activity against Escherichia coli at 512 ug/ml after 24 hrs by agar diffusion technique; type: functional; conditions: read-out: DIZ; method in brief: as §1
Klebsiella pneumoniae [11] = assay: Antimicrobial activity against Klebsiella pneumoniae at 4 ug/ml after 24 hrs by agar diffusion technique; type: functional; conditions: read-out: DIZ; method in brief: as §1
Klebsiella pneumoniae [12] = assay: Antimicrobial activity against Klebsiella pneumoniae at 16 ug/ml after 24 hrs by agar diffusion technique; type: functional; conditions: read-out: DIZ; method in brief: as §1
Klebsiella pneumoniae [13] = assay: Antimicrobial activity against Klebsiella pneumoniae at 64 ug/ml after 24 hrs by agar diffusion technique; type: functional; conditions: read-out: DIZ; method in brief: as §1
Klebsiella pneumoniae [14] = assay: Antimicrobial activity against Klebsiella pneumoniae at 128 ug/ml after 24 hrs by agar diffusion technique; type: functional; conditions: read-out: DIZ; method in brief: as §1
Klebsiella pneumoniae [15] = assay: Antimicrobial activity against Klebsiella pneumoniae at 512 ug/ml after 24 hrs by agar diffusion technique; type: functional; conditions: read-out: DIZ; method in brief: as §1
Staphylococcus aureus [16] = assay: Antimicrobial activity against Staphylococcus aureus at 4 ug/ml after 24 hrs by agar diffusion technique; type: functional; conditions: read-out: DIZ; method in brief: as §1
Staphylococcus aureus [17] = assay: Antimicrobial activity against Staphylococcus aureus at 16 ug/ml after 24 hrs by agar diffusion technique; type: functional; conditions: read-out: DIZ; method in brief: as §1
Staphylococcus aureus [18] = assay: Antimicrobial activity against Staphylococcus aureus at 64 ug/ml after 24 hrs by agar diffusion technique; type: functional; conditions: read-out: DIZ; method in brief: as §1
Staphylococcus aureus [19] = assay: Antimicrobial activity against Staphylococcus aureus at 128 ug/ml after 24 hrs by agar diffusion technique; type: functional; conditions: read-out: DIZ; method in brief: as §1
Staphylococcus aureus [20] = assay: Antimicrobial activity against Staphylococcus aureus at 512 ug/ml after 24 hrs by agar diffusion technique; type: functional; conditions: read-out: DIZ; method in brief: as §1
Pseudomonas aeruginosa [21] = assay: Antimicrobial activity against Pseudomonas aeruginosa after 24 hrs by agar diffusion technique; type: functional; conditions: for MIC: Pseudomonas aeruginosa, 24 h
Method in brief: (§2)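 Agar cup diffusion on Mueller-Hinton agar seeded from 10⁶ CFU/mL suspensions, with 10 mm cups in a 3–4 mm layer. Compounds were in DMF (10 mg/mL stock) at several concentrations. Plates were incubated at 37 °C and zones measured after 24 h. MIC was taken as the intercept of the plot of log concentration against inhibition zone diameter.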

Escherichia coli [22] = assay: Antimicrobial activity against Escherichia coli after 24 hrs by agar diffusion technique; type: functional; conditions: for MIC: Escherichia coli, 24 h; method in brief: as §2
Klebsiella pneumoniae [23] = assay: Antimicrobial activity against Klebsiella pneumoniae after 24 hrs by agar diffusion technique; type: functional; conditions: for MIC: Klebsiella pneumoniae, 24 h; method in brief: as §2
Staphylococcus aureus [24] = assay: Antimicrobial activity against Staphylococcus aureus after 24 hrs by agar diffusion technique; type: functional; conditions: for MIC: Staphylococcus aureus, 24 h; method in brief: as §2
[25] = Octanol-phosphate buffer partition coefficient, log D at pH 7.4 by spectrophotometry; type: physicochemical
Method in brief: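 Shake-flask method. A 0.2 mg/mL stock was diluted into pH 7.4 phosphate buffer and mixed with an equal volume of n-octanol, phases mutually presaturated and protected from light. Samples were vortexed 3 min, then shaken 5 h at 25 °C. Both phases were assayed by UV at 270–280 nm. D is the molar concentration ratio, octanol to aqueous.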

Compound	zone of inhibition at 4 µg/mL (Pseudomonas aeruginosa [1]) [mm]	zone of inhibition at 16 µg/mL (Pseudomonas aeruginosa [2]) [mm]	zone of inhibition at 64 µg/mL (Pseudomonas aeruginosa [3]) [mm]	zone of inhibition at 128 µg/mL (Pseudomonas aeruginosa [4]) [mm]	zone of inhibition at 512 µg/mL (Pseudomonas aeruginosa [5]) [mm]	zone of inhibition at 4 µg/mL (Escherichia coli [6]) [mm]	zone of inhibition at 16 µg/mL (Escherichia coli [7]) [mm]	zone of inhibition at 64 µg/mL (Escherichia coli [8]) [mm]	zone of inhibition at 128 µg/mL (Escherichia coli [9]) [mm]	zone of inhibition at 512 µg/mL (Escherichia coli [10]) [mm]	zone of inhibition at 4 µg/mL (Klebsiella pneumoniae [11]) [mm]	zone of inhibition at 16 µg/mL (Klebsiella pneumoniae [12]) [mm]	zone of inhibition at 64 µg/mL (Klebsiella pneumoniae [13]) [mm]	zone of inhibition at 128 µg/mL (Klebsiella pneumoniae [14]) [mm]	zone of inhibition at 512 µg/mL (Klebsiella pneumoniae [15]) [mm]	zone of inhibition at 4 µg/mL (Staphylococcus aureus [16]) [mm]	zone of inhibition at 16 µg/mL (Staphylococcus aureus [17]) [mm]	zone of inhibition at 64 µg/mL (Staphylococcus aureus [18]) [mm]	zone of inhibition at 128 µg/mL (Staphylococcus aureus [19]) [mm]	zone of inhibition at 512 µg/mL (Staphylococcus aureus [20]) [mm]	also measured
CCn1cc(C(=O)O)c(=O)c2cc(F)c(N3CC[N+](CCO)(CCO)CC3)cc21.[Br-]	0	0	0	0	0	0	4	7	9	12	0	0	4	5	11	0	0	0	0	14	logMIC (Pseudomonas aeruginosa [21]): 2.71; MIC (Pseudomonas aeruginosa [21]): > 512 µg/mL; logMIC (Escherichia coli [22]): 0.6; MIC (Escherichia coli [22]): 4 µg/mL; logMIC (Klebsiella pneumoniae [23]): 1; MIC (Klebsiella pneumoniae [23]): 10 µg/mL; logMIC (Staphylococcus aureus [24]): 2.11; MIC (Staphylococcus aureus [24]): 128 µg/mL; logD [25]: 0.158
CCn1cc(C(=O)O)c(=O)c2cc(F)c(N3CCN(C4CCCC4)CC3)cc21	0	0	0	0	0	0	0	0	3	8	0	0	2	3	8	0	0	4	7	15	logMIC (Pseudomonas aeruginosa [21]): 2.71; MIC (Pseudomonas aeruginosa [21]): > 512 µg/mL; logMIC (Escherichia coli [22]): 1.81; MIC (Escherichia coli [22]): 64 µg/mL (≈ 165 µM); logMIC (Klebsiella pneumoniae [23]): 1.11; MIC (Klebsiella pneumoniae [23]): 13 µg/mL (≈ 33.6 µM); logMIC (Staphylococcus aureus [24]): 1.04; MIC (Staphylococcus aureus [24]): 11 µg/mL (≈ 28.4 µM)
